The source made the active and inactive calls. The calls are words filed in the database; no cut-off is given here.
Assays:
[1] = Stability of the compound in buffer at pH 2 measured over 48 hrs; format: physicochemical; settings: pH 2, 48 h
[2] = Stability of the compound in buffer at pH 9 measured over 48 hrs; format: physicochemical; settings: pH 9, 48 h
Plasma [3] = assay: Cmax in CD1 mouse plasma at 30 mg/kg, ip; format: ADME, organism-based; set-up: dose 30 mg/kg, route intraperitoneal; settings: in vivo
Summary of the method: (§1)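 Male CD1 mice, 6–8 weeks old, given a single 30 mg/kg IP dose formulated as a solution in 10% Solutol, 10% Cremophor EL and 20% PEG 400 in saline. Plasma and brain were sampled at eight time points over 24 h, in triplicate. Study run at a contract lab.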

[4] = Metabolic stability in mouse plasma assessed as compound remaining measured at 2 hrs; format: ADME, cell-free; settings: read-out: Stability
Summary of the method: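 Compound was incubated in mouse plasma, and the percent remaining was measured at 2 h. Run at a contract lab.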

[5] = molecular target: T1, Prostaglandin G/H synthase 1 (Ovis aries) (UniProt P05979); assay: Inhibition of ovine COX-1 using arachidonic acid as substrate assessed as consumption of oxygen at 5 uM preincubated for 5 mins followed by substrate addition by oxygen electrode-based assay relative to control
T1 sequence (whole entry): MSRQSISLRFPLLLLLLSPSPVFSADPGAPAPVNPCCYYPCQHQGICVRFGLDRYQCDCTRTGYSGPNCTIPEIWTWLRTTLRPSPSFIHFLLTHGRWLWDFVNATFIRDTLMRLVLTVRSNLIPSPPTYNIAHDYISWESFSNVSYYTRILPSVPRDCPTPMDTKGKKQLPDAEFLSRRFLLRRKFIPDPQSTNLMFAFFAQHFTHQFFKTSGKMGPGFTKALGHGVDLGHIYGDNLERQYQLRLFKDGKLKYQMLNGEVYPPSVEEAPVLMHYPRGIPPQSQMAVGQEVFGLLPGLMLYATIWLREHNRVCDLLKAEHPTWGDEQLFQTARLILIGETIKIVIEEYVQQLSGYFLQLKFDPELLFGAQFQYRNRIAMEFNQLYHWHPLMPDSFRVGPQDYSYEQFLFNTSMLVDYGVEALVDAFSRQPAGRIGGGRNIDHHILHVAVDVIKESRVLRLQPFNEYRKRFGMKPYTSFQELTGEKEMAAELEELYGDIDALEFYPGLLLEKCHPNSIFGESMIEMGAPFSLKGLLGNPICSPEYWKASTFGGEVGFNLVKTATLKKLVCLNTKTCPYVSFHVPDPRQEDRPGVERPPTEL
Summary of the method: (§2)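 COX-1 or COX-2 (2–5 μg) in 0.1 M Tris-HCl pH 8.0 with 5 mM EDTA, 2 mM phenol and 1 μM hematin at 37 °C. Inhibitor was preincubated 5 min, then 100 μM arachidonic acid was added. Oxygen consumption was read on an oxygen electrode, and percent inhibition was calculated against a DMSO control, with indomethacin as positive control.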

Liver [6] = assay: Half life in mouse liver microsomes in presence of NADPH; format: ADME
Summary of the method: (§3)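 Rat or mouse liver microsomes were incubated with NADPH, and half-life was taken from compound depletion. Run at a contract lab.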

Liver microsome [7] = assay: Metabolic stability in rat liver microsomes measured over 1 hr in absence of NADPH; format: ADME
Summary of the method: (§4)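 Liver microsomes (mouse or rat) were incubated without NADPH over a 1 h period, and compound degradation was followed. Run at a contract lab.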

[8] = molecular target: T2, Polyunsaturated fatty acid lipoxygenase ALOX15 (Mus musculus) (UniProt P39654); assay: Inhibition of 12/15-lipoxygenase in mouse HT22 cells assessed as reduction of 12-HETE production at 10 uM after 24 hrs by HPLC/MS analysis; format: cell-based; settings: HT-22
T2 sequence (whole entry): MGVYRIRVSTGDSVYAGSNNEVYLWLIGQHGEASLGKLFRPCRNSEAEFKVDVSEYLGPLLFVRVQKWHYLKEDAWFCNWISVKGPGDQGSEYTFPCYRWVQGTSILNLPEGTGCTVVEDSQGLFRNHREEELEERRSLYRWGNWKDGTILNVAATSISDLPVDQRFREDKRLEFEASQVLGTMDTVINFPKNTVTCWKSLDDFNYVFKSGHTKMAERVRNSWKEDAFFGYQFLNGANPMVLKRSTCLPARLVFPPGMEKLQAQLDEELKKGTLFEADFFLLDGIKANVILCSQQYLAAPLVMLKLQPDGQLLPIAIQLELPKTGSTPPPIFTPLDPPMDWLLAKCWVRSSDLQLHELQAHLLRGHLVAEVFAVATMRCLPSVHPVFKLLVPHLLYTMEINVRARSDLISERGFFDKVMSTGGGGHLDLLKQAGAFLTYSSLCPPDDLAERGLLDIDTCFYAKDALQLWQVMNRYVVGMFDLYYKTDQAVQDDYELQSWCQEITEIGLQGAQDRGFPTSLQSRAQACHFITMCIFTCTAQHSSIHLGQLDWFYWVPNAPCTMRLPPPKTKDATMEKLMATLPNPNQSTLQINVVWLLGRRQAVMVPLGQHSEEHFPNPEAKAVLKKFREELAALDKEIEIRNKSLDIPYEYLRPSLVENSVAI
Summary of the method: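 HT22 cells were grown in 75 cm² flasks in phenol red-free DMEM with 5% FBS and treated at 50–70% confluence with 5 mM glutamate with or without compound. After 24 h the eicosanoid fraction of the medium was isolated on a C-18 cartridge. 12-HETE was quantified by HPLC/MS against a 12(S)-HETE standard curve.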

Liver [9] = assay: Metabolic stability in mouse liver microsomes measured over 1 hr in absence of NADPH; format: ADME; summary of the method: as §4
[10] = molecular target: T2, Polyunsaturated fatty acid lipoxygenase ALOX15 (Mus musculus); assay: Inhibition of 12/15-lipoxygenase in mouse HT22 cells assessed as protection against glutamate-induced cell death after 24 hrs by LDH release assay; format: cell-based; settings: HT-22
Summary of the method: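 HT22 mouse hippocampal cells were grown in DMEM with 10% FBS and penicillin/streptomycin, seeded at 1 × 10^4 cells/well and treated 18 h later at 50–70% confluence. Medium was exchanged for fresh medium with 5 mM glutamate plus compound or DMSO (≤0.1% final). Death was scored as percent LDH released to the medium versus the cell extract, background-subtracted.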

Plasma [11] = assay: Half life in CD1 mouse plasma at 30 mg/kg, ip; format: ADME, organism-based; set-up: dose 30 mg/kg, route intraperitoneal; settings: in vivo; summary of the method: as §1
Brain [12] = assay: Cmax in CD1 mouse brain at 30 mg/kg, ip; format: ADME, organism-based; set-up: dose 30 mg/kg, route intraperitoneal; settings: in vivo; summary of the method: as §1
Brain [13] = assay: Half life in CD1 mouse brain at 30 mg/kg, ip; format: ADME, organism-based; set-up: dose 30 mg/kg, route intraperitoneal; settings: in vivo; summary of the method: as §1
Liver microsome [14] = assay: Half life in rat liver microsomes in presence of NADPH; format: ADME; summary of the method: as §3
[15] = molecular target: T3, Prostaglandin G/H synthase 2 (Homo sapiens) (UniProt P35354); assay: Inhibition of human COX-2 using arachidonic acid as substrate assessed as consumption of oxygen at 5 uM preincubated for 5 mins followed by substrate addition by oxygen electrode-based assay relative to control; summary of the method: as §2
T3 sequence (whole entry): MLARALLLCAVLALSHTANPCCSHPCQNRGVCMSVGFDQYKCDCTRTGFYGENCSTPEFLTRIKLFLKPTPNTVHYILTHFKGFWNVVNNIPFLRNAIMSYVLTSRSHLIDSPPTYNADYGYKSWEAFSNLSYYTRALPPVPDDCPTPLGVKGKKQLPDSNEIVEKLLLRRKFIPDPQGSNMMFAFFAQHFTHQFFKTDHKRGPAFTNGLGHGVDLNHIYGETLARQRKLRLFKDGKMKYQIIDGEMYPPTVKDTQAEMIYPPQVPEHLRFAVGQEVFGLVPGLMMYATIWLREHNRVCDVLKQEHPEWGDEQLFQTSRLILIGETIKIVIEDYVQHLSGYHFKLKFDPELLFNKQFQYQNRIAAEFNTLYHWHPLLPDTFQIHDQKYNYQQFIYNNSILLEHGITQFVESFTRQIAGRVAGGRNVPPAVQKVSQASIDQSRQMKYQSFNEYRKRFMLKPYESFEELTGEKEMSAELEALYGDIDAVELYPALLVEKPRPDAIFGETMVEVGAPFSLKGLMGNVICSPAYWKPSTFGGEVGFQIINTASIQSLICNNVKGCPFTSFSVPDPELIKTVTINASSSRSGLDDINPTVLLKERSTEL

Mus musculus = assay: Neuroprotective activity in C57BL6J mouse distal middle cerebral artery occlusion model of permanent focal ischemia assessed as reduction in infarct size at 50 mg/kg, ip administered 2 hrs post ischemia induction measured after 24 hrs by TTC staining relative to vehicle-treated control; format: functional; set-up: scale not given: the % may be the effect or the level left; settings: route intraperitoneal
Summary of the method: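 FeCl3-induced distal MCA occlusion: 10% FeCl3-saturated filter paper on intact dura along MCA under 1.5% isoflurane in N2O/O2, body temperature held at 37 ± 0.3 °C, rCBF followed by laser doppler for 3 h. Compound or DMSO vehicle given IP after 2 h ischemia. Sacrifice at 24 h; TTC staining of 1 mm slices, indirect infarct volume; surgeon and assessor blinded.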

[16] = Stability of the compound in DPBS buffer at pH 7.4 measured over 48 hrs; format: physicochemical; settings: pH 7.4, 48 h

SMILES: CNc1oc(-c2cccc3ccccc23)nc1C#N
- Stability [1]: Stable
- Stability [2]: Stable
- Cmax (Plasma [3]): 13.8 µM
- remaining at 2 h [4]: 100%
- inhibition [5]: < 10%
- t1/2 (Liver [6]): 5.5 min
- Stability (Liver microsome [7]): Stable
- inhibition [8]: Active
- Stability (Liver [9]): Stable
- inhibition [10]: Dose-dependent effect
- t1/2 (Plasma [11]): 66 min
- Cmax (Brain [12]): 28.8 µM
- t1/2 (Brain [13]): 60 min
- t1/2 (Liver microsome [14]): 18 min
- inhibition [15]: < 10%
- Activity (Mus musculus): 30%
- Stability [16]: Stable
